In ChEMBL document CHEMBL3997844, “Synthesis and anti-inflammatory activity of isoquebecol” (Bioorg Med Chem, 2017) one finds MNTC and inhibition data, which are given here for 21 compounds.

Data set [1] is described as follows: Cytotoxicity against human U937-derived macrophage-like cells assessed as reduction in cell viability after 24 hrs by MTT assay. Particulars: read-out: MNCC. It is filed as cell-based, U-937. The gist of the method: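 PMA-differentiated U937 macrophage-like cells (1×10^6 cells/well, RPMI-1% FBS) exposed to 2-fold serial dilutions from 1000 to 7.81 µM for 24 h. Viability read by MTT assay; highest non-cytotoxic concentration recorded.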
Background: Tetrazolium assays rely on reduction of a dye to a coloured formazan, in cell work by metabolically active cells.

Data set [2] relates to U-937. Description: Anti-inflammatory activity in human U937-derived macrophage-like cells assessed as inhibition of LPS-induced IL-6 secretion at 250 uM preincubated for 2 hrs followed by LPS addition measured after 24 hrs by ELISA relative to control. The class given is functional.
Data set [3] relates to U-937. Description: Anti-inflammatory activity in human U937-derived macrophage-like cells assessed as inhibition of LPS-induced IL-6 secretion at 125 uM preincubated for 2 hrs followed by LPS addition measured after 24 hrs by ELISA relative to control. The class given is functional. Background: ELISA stands for enzyme-linked immunosorbent assay.
Data set [4] concerns U-937. The data set can be described thus: Anti-inflammatory activity in human U937-derived macrophage-like cells assessed as inhibition of LPS-induced IL-6 secretion at 62.5 uM preincubated for 2 hrs followed by LPS addition measured after 24 hrs by ELISA relative to control. It is filed as functional.
Data set [5] relates to U-937. The data set can be described thus: Anti-inflammatory activity in human U937-derived macrophage-like cells assessed as inhibition of LPS-induced IL-6 secretion at 31.25 uM preincubated for 2 hrs followed by LPS addition measured after 24 hrs by ELISA relative to control. The class given is functional.
Data set [6] deals with U-937. Description: Anti-inflammatory activity in human U937-derived macrophage-like cells assessed as inhibition of LPS-induced IL-6 secretion at 500 uM preincubated for 2 hrs followed by LPS addition measured after 24 hrs by ELISA relative to control. It is filed as functional.
In data set [7] the test system is U-937. The data set can be described thus: Anti-inflammatory activity in human U937-derived macrophage-like cells assessed as inhibition of LPS-induced IL-6 secretion preincubated for 2 hrs followed by LPS addition measured after 24 hrs by ELISA. The class given is functional, cell-based.

What is called inhibition is the relative decrease from the control value, in per cent. With `CCOC(=O)C(=C(c1ccc(O)c(OC)c1)c1ccc(O)c(OC)c1)c1ccc(O)c(OC)c1`, the MNTC at 24 h in data set [1] stood at 62.5 µM. Also, in the data set on U-937 [2], the inhibition at 250 µM is 100%. In the data set with U-937 [3], the inhibition at 125 µM is 99.5%. Besides, the inhibition at 62.5 µM in the data set with U-937 [4] came to 11.2%. In addition, the inhibition at 31.25 µM in the data set on U-937 [5] turned out to be 2.5%. Moreover, the inhibition at 500 µM with U-937 [6] worked out at 100%.
Take `COc1cc(C(CO)C(c2ccc(O)c(OC)c2)c2ccc(O)c(OC)c2)ccc1O` (centres undefined): the MNTC at 24 h in data set [1] turned out to be 500 µM. Also, in the data set on U-937 [2], the inhibition at 250 µM was 84.7%. In addition, the inhibition at 125 µM with U-937 [3] is 55.3%. Moreover, the inhibition at 62.5 µM in the data set on U-937 [4] is 4.7%. For the same compound, the inhibition at 31.25 µM in the data set with U-937 [5] amounted to 3.7%. Also, in the data set with U-937 [6], the inhibition at 500 µM was found to be 93.8%. For the same compound, the inhibition result in the data set on U-937 [7] was “Dose-dependent effect”.
Turning to `COc1ccc(C(O)CO)cc1O` (centres undefined), the MNTC at 24 h in data set [1] came out at 500 µM. The inhibition at 250 µM in the data set on U-937 [2] is 20.9%. For the same compound, the inhibition at 125 µM in the data set with U-937 [3] is 1.4%. The inhibition at 500 µM in the data set with U-937 [6] is 83.8%.
Turning to `COc1cc(C(O)CO)ccc1O` (centres undefined), the MNTC at 24 h in data set [1] worked out at 500 µM. For the same compound, in the data set on U-937 [2], the inhibition at 250 µM was found to be 8%. Further, in the data set on U-937 [3], the inhibition at 125 µM came to 2.1%. In addition, the inhibition at 500 µM in the data set with U-937 [6] was 86.8%.
On to `COc1cc(CCO)ccc1O`, for which the MNTC at 24 h in data set [1] was more than 1000 µM. Besides, the inhibition at 250 µM in the data set on U-937 [2] is 0.9%. In the data set on U-937 [3], the inhibition at 125 µM came to 1.1%. Also, the inhibition at 500 µM with U-937 [6] came out at 1.2%.
As for `COc1ccc(C(=O)CO)cc1O`, in data set [1], the MNTC at 24 h stood at 500 µM. Moreover, the inhibition at 250 µM with U-937 [2] worked out at 24.1%. In the data set on U-937 [3], the inhibition at 125 µM worked out at 0.8%. The inhibition at 500 µM in the data set on U-937 [6] was 92.5%.
Take `CCOC(=O)Cc1ccc(OC)c(O)c1`: the MNTC at 24 h in data set [1] was more than 1000 µM. For the same compound, the inhibition at 250 µM in the data set with U-937 [2] amounted to 3.2%. The inhibition at 125 µM with U-937 [3] was 0.8%. Also, the inhibition at 500 µM with U-937 [6] is 8.3%.
Consider `CCOC(=O)Cc1ccc(O)c(OC)c1`, for which the MNTC at 24 h in data set [1] is more than 1000 µM. Besides, the inhibition at 250 µM in the data set with U-937 [2] came to 0.4%. Further, the inhibition at 125 µM in the data set on U-937 [3] is 0.2%. Further, in the data set with U-937 [6], the inhibition at 500 µM came out at 0.8%.
As to `CCOC(=O)C(c1ccccc1)C(c1ccccc1)c1ccccc1` (centres undefined), the MNTC at 24 h in data set [1] was determined as 62.5 µM. In addition, the inhibition at 250 µM in the data set on U-937 [2] came to 85.3%. In the data set with U-937 [3], the inhibition at 125 µM was found to be 2%. Moreover, in the data set on U-937 [4], the inhibition at 62.5 µM came out at 0.4%. Also, in the data set with U-937 [5], the inhibition at 31.25 µM was 0.2%. Further, the inhibition at 500 µM with U-937 [6] stood at 99.8%.
On to `COc1cc(C(=O)CO)ccc1O`, for which the MNTC at 24 h in data set [1] was determined as 500 µM. Moreover, the inhibition at 250 µM in the data set on U-937 [2] is 64.4%. The inhibition at 125 µM in the data set with U-937 [3] was found to be 4.9%. In the data set with U-937 [6], the inhibition at 500 µM is 90.1%.
With `COc1ccc(Cc2ccc(OC)c(O)c2)cc1O`, the MNTC at 24 h in data set [1] is 500 µM. In the data set on U-937 [2], the inhibition at 250 µM is 92.5%. The inhibition at 125 µM in the data set with U-937 [3] came out at 50.7%. Moreover, the inhibition at 500 µM with U-937 [6] is 99.8%.
`OCC(c1ccccc1)C(c1ccccc1)c1ccccc1` (centres undefined): the MNTC at 24 h in data set [1] came out at 31.2 µM. The inhibition at 250 µM with U-937 [2] amounted to 100%. Besides, in the data set on U-937 [3], the inhibition at 125 µM was found to be 100%. In the data set on U-937 [4], the inhibition at 62.5 µM was 15.6%. For the same compound, in the data set with U-937 [5], the inhibition at 31.25 µM came to 1.4%. The inhibition at 500 µM in the data set with U-937 [6] was 100%.
With `COc1cc(Cc2ccc(O)c(OC)c2)ccc1O`, the MNTC at 24 h in data set [1] stood at 500 µM. Moreover, the inhibition at 250 µM with U-937 [2] came to 90.5%. Besides, the inhibition at 125 µM in the data set with U-937 [3] was 27.5%. Besides, in the data set with U-937 [6], the inhibition at 500 µM turned out to be 98.1%.
In the case of `COc1ccc(CCO)cc1O`, in data set [1], the MNTC at 24 h was more than 1000 µM. Further, the inhibition at 250 µM with U-937 [2] was 2.7%. For the same compound, the inhibition at 125 µM with U-937 [3] came out at 0.9%. In the data set on U-937 [6], the inhibition at 500 µM came to 5.1%.
As to `COc1ccc(CC(=O)O)cc1O`, the MNTC at 24 h in data set [1] is more than 1000 µM. In the data set on U-937 [2], the inhibition at 250 µM worked out at 2.1%. The inhibition at 125 µM in the data set on U-937 [3] turned out to be 0.5%. In the data set on U-937 [6], the inhibition at 500 µM is 2%.
Turning to `COc1cc(CC(=O)O)ccc1O` [HOMOVANILLIC ACID], the MNTC at 24 h in data set [1] was more than 1000 µM. The inhibition at 250 µM in the data set on U-937 [2] amounted to 0.2%. The inhibition at 125 µM in the data set with U-937 [3] turned out to be 0.3%. For the same compound, the inhibition at 500 µM with U-937 [6] was 0.6%.
For the compound `CCOC(=O)C(c1ccc(O)c(OC)c1)C(c1ccc(O)c(OC)c1)c1ccc(O)c(OC)c1` (centres undefined), the MNTC at 24 h in data set [1] is 250 µM. Further, the inhibition at 250 µM in the data set on U-937 [2] came out at 91.9%. The inhibition at 125 µM in the data set on U-937 [3] was 34.6%. The inhibition at 62.5 µM with U-937 [4] amounted to 9.4%. For the same compound, the inhibition at 31.25 µM in the data set with U-937 [5] came to 4%. Besides, in the data set on U-937 [6], the inhibition at 500 µM came to 100%.
On to `CCOC(=O)C(=C(c1ccc(OC)c(O)c1)c1ccc(OC)c(O)c1)c1ccc(OC)c(O)c1`, for which, in data set [1], the MNTC at 24 h amounted to 62.5 µM. The inhibition at 250 µM with U-937 [2] amounted to 100%. Further, the inhibition at 125 µM in the data set on U-937 [3] came out at 97.8%. Moreover, the inhibition at 62.5 µM with U-937 [4] came to 31.2%. Also, the inhibition at 31.25 µM in the data set on U-937 [5] amounted to 0.8%. In the data set with U-937 [6], the inhibition at 500 µM was determined as 100%.
As to `CCOC(=O)C(c1ccc(OC)c(O)c1)C(c1ccc(OC)c(O)c1)c1ccc(OC)c(O)c1` (centres undefined), the MNTC at 24 h in data set [1] worked out at 62.5 µM. For the same compound, the inhibition at 250 µM in the data set with U-937 [2] came to 96.8%. Further, in the data set on U-937 [3], the inhibition at 125 µM was found to be 41.3%. For the same compound, the inhibition at 62.5 µM with U-937 [4] is 5.9%. Further, in the data set with U-937 [5], the inhibition at 31.25 µM was found to be 3%. In addition, the inhibition at 500 µM with U-937 [6] stood at 100%.
As to `COc1ccc(C(CO)C(c2ccc(OC)c(O)c2)c2ccc(OC)c(O)c2)cc1O` (centres undefined), in data set [1], the MNTC at 24 h is 250 µM. Moreover, the inhibition at 250 µM in the data set on U-937 [2] came to 96.9%. In addition, the inhibition at 125 µM with U-937 [3] was found to be 48.3%. In addition, in the data set with U-937 [4], the inhibition at 62.5 µM is 43.3%. In addition, in the data set on U-937 [5], the inhibition at 31.25 µM was 34.5%. In addition, in the data set with U-937 [6], the inhibition at 500 µM turned out to be 99.7%. For the same compound, the inhibition entry with U-937 [7] is “Dose-dependent effect”.
`CCOC(=O)C(=C(c1ccccc1)c1ccccc1)c1ccccc1`: in data set [1], the MNTC at 24 h is less than 15.6 µM. In addition, the inhibition at 250 µM in the data set on U-937 [2] is 100%. For the same compound, the inhibition at 125 µM in the data set with U-937 [3] worked out at 11%. The inhibition at 62.5 µM with U-937 [4] is 0.5%. In addition, the inhibition at 31.25 µM with U-937 [5] is 0.5%. The inhibition at 500 µM with U-937 [6] was 100%.
